Measurements reported in PMC2199177 (The Journal of Experimental Medicine, 1997).

Columns and labels:
T1 CTL = test: 51Cr-release assay; format: cell-based; settings: without Fab'
Summary of the method: (§1)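 51Cr-labeled P815 targets (2 × 10^3/well) in DMEM with FCS (5%) and Hepes (10 mM) plus 10-fold peptide dilutions, 10−6–10−13 M. Cloned CTL (6 × 10^3/well) added, 4 h at 37°C, then supernatant 51Cr counted. Specific lysis was derived from spontaneous and total release. Relative activity is the wt half-maximal-lysis concentration divided by the variant's, normalized by relative Kd competitor activity. Triplicates, at least two experiments.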

S14 CTL [1] = settings: ref [4]; cited from earlier work
S17 CTL [2] = test: 51Cr-release assay; format: cell-based; settings: without Fab'
Summary of the method: as §1

S14 CTL [3] = test: 51Cr-release assay; format: cell-based; settings: without Fab'
Summary of the method: as §1

S17 CTL [4] = test: Interferon γ assay; format: cell-based
Summary of the method: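 CTL were incubated with peptide-sensitized P815 targets as in the cytotoxicity assay, with peptide derivatives at 10−6–10−11 M, some runs with SF1-1.1.1 Fab′ (anti-Kd α3) to block CD8 participation. After 24 h, supernatant IFN-γ was measured by ELISA and values were normalized to the wt ligand. Triplicates, at least two experiments.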

Row | Substance | functional phenotype (antigen recognition versus TCR-ligand binding) (S17 CTL [2]) | effect of blocking of CD8 (SF1-1.1.1 Fab') on IFN-γ production (S17 CTL [4]) | also measured
1 | IASA-YIASAEK(ABA)I [P255A] | – | – | functional phenotype (antigen recognition versus TCR-ligand binding) (T1 CTL): strong agonists
2 | IASA-YILSAEK(ABA)I [P255L] | – | – | functional phenotype (S14 CTL [1]): antagonist
3 | IASA-YIPAAEK(ABA)I [S256A] | strong agonists | – | –
4 | IASA-YIPSAAK(ABA)I [E258A] | – | – | functional phenotype (antigen recognition versus TCR-ligand binding) (S14 CTL [3]): weak agonists
5 | IASA-YIPSAEK(ABA)I [WT] | – | substantially increased | –
6 | IASA-YISSAEK(ABA)I [P255S] | weak agonists | substantially increased | –
